Laboratory results as given in ChEMBL document CHEMBL4513216, “Probing the Open Global Health Chemical Diversity Library for Multistage-Active Starting Points for Next-Generation Antimalarials” (ACS Infect Dis, 2020).

Test: Toxicity liver stage against HepG2, at 10uM
Type: cell-based
Parameters: test concentration 10 uM, cell line HepG2-A16-CD81EGFP
Conditions: human, HepG2-A16-CD81EGFP cells; read-out: INHIBITION
How it was run: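 Uninfected HepG2-A16-CD81EGFP cells, 3 × 10^3 per well, 1536-well, plated on prespotted compound at 10 μM final, parasite-free screening media added to match infected plates; puromycin 10 μM positive, DMSO 0.5% negative; run in parallel with 48 h PbLuc assay at 37 °C, 5% CO2; viability by CellTiter-Glo luminescence, normalized to controls.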

| Compound | cytotoxicity at 10 µM [%] |
| --- | --- |
| CNc1cc(C)nc(C2CN(Cc3cc[nH]n3)CCO2)c1 (stereo not given) | -9.09 |
| Cc1cnc(C(=O)N2CCCN(Cc3csc(C)n3)CC2)cn1 | -16 |
| CC1CCCN1Cc1cccc(C(=O)Nc2ccc3c(c2)CCC3=O)c1 (stereo not given) | -30.9 |
| CC(=O)N1CCCC1CCc1ccnc(-c2cncnc2)c1 (stereo not given) | 1.24 |
| CN1C(=O)C[C@@H]2[C@@H]1CCN2C(=O)c1ccc[nH]1 | -14.8 |
| CCNC(=O)NC(=O)CNC1(c2noc(C)n2)CCCC1 | 20.6 |
| Cc1cc(C)n(CCC(=O)N2CCCC(n3nc(C)nc3C)C2)n1 (stereo not given) | -5.61 |
| Cc1ccc(C)c(-n2cc(CN3CC[C@@H](O)C3)c(-c3ccccc3)n2)c1 | -6.77 |
| Cn1cc(C(=O)O)c(-c2ccc(F)cc2F)n1 | -4.03 |
| O=C(c1ccccn1)N1CCC(Nc2cccnn2)CC1 | -0.121 |
| CC(C)N(C(=O)Cn1cc(Cl)cn1)c1ccccc1 | -1.18 |
| COCC(C)NC(=O)c1sccc1-n1cnnn1 (stereo not given) | -0.132 |
| Cc1ccc(C(=O)N2CCC3(CCC(C(=O)NCC4CC4)O3)CC2)o1 (stereo not given) | 6.85 |
| CN1CCN(C)C2(CCN(Cc3ccc(C4CCCO4)s3)CC2)C1 (stereo not given) | -11.7 |
| COCCN(Cc1sccc1C)C(=O)C1CCN(C(C)C)CC1 | -2.72 |
| Cc1cnn(CCNCC(O)c2ccc(C(F)(F)F)cc2)c1 (stereo not given) | 4.48 |
| CC(=O)NCCC1CCCCN1S(=O)(=O)c1cccc(F)c1 (stereo not given) | -155 |
| CCc1cc(NCC(O)CN2CCCC2)ncn1 (stereo not given) | 6.09 |
| CNC(=O)[C@H]1C[C@H]2CN(Cc3ccc(C)cc3)C[C@@H]1O2 | 1.82 |
| CCn1ncc(C(=O)N2CCCN(CCCc3ccccc3)CC2)c1C | -2.62 |
| Cc1c(C2N3CC4(C)CN2CC(C)(C3)C4=O)[nH]c(=O)[nH]c1=O (stereo not given) | 6.57 |
| Cc1nc(-c2nnc(SCC(=O)O)n2C(C)c2ccccc2)co1 (stereo not given) | -6.3 |

| Compound | cytotoxicity at 10 µM [%] |
| --- | --- |
| O=c1c2ccccc2nc2n1CCN(Cc1cccs1)CC2 | 2.39 |
| O=C1C[C@@H]2CC[C@H](CN1)N2C1CSCCSC1 | -2.26 |
| O=C(Nc1ccccn1)C1CCN(Cc2cccc3c2OCCO3)CC1 | -0.586 |
| Cc1nn2c(nc1=O)-c1ccccc1NC2C(=O)O (stereo not given) | 5.32 |
| Cc1ccc(C2CN(CCCS(=O)(=O)C(C)C)CCO2)c(C)c1 (stereo not given) | -2.36 |
| CC(C)CN1C[C@@H]2CN(c3cnccn3)C[C@@H]2C1=O | -91.6 |
| CSCCN1CCC(NC(=O)c2cccc(C3CCCNC3)c2)CC1 (stereo not given) | 0.49 |
| COc1ccccc1NC(=O)C1(c2ccccc2)CCOCC1 | 7.59 |
| Cc1ccc2c(n1)N(Cc1cccnc1)CCN(C(=O)C1CCC1)C2 | 13.7 |
| Cc1cccc(C)c1NC(=O)CC(CN1CCN(C)CC1)C(=O)O (stereo not given) | -3.68 |
| CC(NC(=O)N1CCN(CCc2ccccc2)CC1)c1nncn1C (stereo not given) | 0.0722 |
| Cc1cccnc1CN1CCN(c2noc(-c3ccccc3)n2)CC1 | 8.09 |
| COCCNc1nc2c(c(NCC3CCOC3)n1)CCNCC2 (stereo not given) | -2.85 |
| Cc1cc2c(=O)n3c(nc2s1)CCN(Cc1ccncc1)CC3 | 10.9 |
| COc1ccccc1CNC(=O)COc1c(C)n(C)ccc1=O | -41.4 |
| O=S(=O)(Cc1c(F)cccc1Cl)NCCCN1CCCCCC1 | -10 |
| CC(=O)NC(c1cc(F)ccc1F)C1CC1 (stereo not given) | -1.99 |
| CN(C)CCNc1ccc(-c2nc(-c3ccccc3F)no2)cn1 | 9.34 |
| c1cncc(OC[C@]23COC[C@H]2CN(Cc2nccs2)C3)c1 | -1.43 |
| c1cncc(-c2cccc(-c3ccn(CCN4CCCCC4)n3)c2)c1 | 2.54 |
| O=C(N[C@@H]1CN(Cc2ccsc2)[C@@H]2CCCO[C@@H]21)C1CC1 | -5.47 |
| CC(C)NC(=O)N1CCC2(CC1)COc1ccccc1S(=O)(=O)N(C)C2 | 7.02 |

| Compound | cytotoxicity at 10 µM [%] |
| --- | --- |
| COCCCn1ccc(NC(=O)NCCn2ccnc2)n1 | -2.14 |
| c1cc(CNCc2ccnc(N3CCOCC3)c2)c2c(c1)OCO2 | 2.75 |
| CC(=O)N[C@@H]1CN(C(=O)c2cccc(C(F)(F)F)c2)C[C@H]1O | 1.9 |
| Clc1ccc(OCCN2CCN(CCn3cncn3)CC2)cc1 | -17.4 |
| COc1cccn(CC(=O)N(C)CCC2CCOCC2)c1=O | -19 |
| Cc1nc(CN2CC[C@@H]3O[C@@H](C(=O)N4CCOCC4)C[C@@H]32)cs1 | 2.08 |
| CN(CCc1ccccc1)Cc1cc(C(=O)N2CCN(C)C(=O)C2)no1 | -11.6 |
| Cc1cccc(CN2C[C@@H](NC(=O)C3CC3)[C@H]3OCCC[C@H]32)n1 | 7.8 |
| Cc1ncc2c(n1)CN(CCCc1nc3ccccc3o1)CC2 | 6.81 |
| Cc1cc(CN2C[C@@H]3CN(Cc4ccsc4)CCO[C@@H]3C2)no1 | -139 |
| COc1ccc2c(c1)c(C(=O)Nc1cc(C)n(C)n1)cn2C(C)C | -1.33 |
| O=C(NC[C@]12COC[C@H]1CN(Cc1cccnc1)C2)c1ccno1 | 4.35 |
| COc1cc2c(cc1C1CC(=O)NCc3nc(N(C)C)sc31)CCC2 (stereo not given) | 1.16 |
| CS(=O)(=O)CCNC(=O)Nc1sc2ccccc2c1Cl | 41.7 |
| CC(NC(=O)c1ccoc1)c1ccc2c(c1)CCC(=O)N2 (stereo not given) | -1.36 |
| COCc1nnc(C(=O)N2CC(N3CCCCC3)C2)o1 | -3.57 |
| NC(=O)C1CCCN1Cc1nccn1CC(F)(F)F (stereo not given) | 12.2 |
| O=S1(=O)NC(=CSCc2ccccc2)Nc2ccccc21 | 0.603 |
| O=C(c1ccoc1)N1CCC2(CC1)C(=O)Nc1ccccc12 | -13.6 |
| O=C(c1ccnc(-n2ccnc2)c1)N1CCCC(n2ccnc2)C1 (stereo not given) | 0.956 |
| CC(=O)Nc1nc(CN2CCn3c(nnc3C3CC3)C2)cs1 | -7.91 |
| CN1C(=O)C2(CCN(C(=O)c3cccnc3)CC2)c2cccc(F)c21 | -1.06 |

| Compound | cytotoxicity at 10 µM [%] |
| --- | --- |
| O=C1CCCCCN1Cc1nc(C2(c3ccc(F)cc3)CCOC2)no1 (stereo not given) | 21.1 |
| Cc1cc(C(=O)N2CCCC3(CCCN3Cc3cccnc3)C2)[nH]n1 (stereo not given) | 8.07 |
| CC(NC(=O)Cn1cc(C(N)=O)c(-c2ccccc2)n1)C1CC1 (stereo not given) | -7.9 |
| Cn1ncc2c(=O)[nH]c(CN3CCCC3CC3CCCCC3)nc21 (stereo not given) | -2.41 |
| CCS(=O)(=O)Nc1ccn(Cc2cccc(F)c2)n1 | 6.22 |
| O=C(N[C@H]1CN(Cc2ccsc2)[C@@H]2CCCO[C@H]12)C1CC1 | 4.62 |
| COc1cc(Br)c(CNc2ccn(CCC(N)=O)n2)cc1OC | -2.87 |
| Cc1nn2cc(CCNC(=O)c3cc(C(C)C)nn3C)nc2s1 | 34.9 |
| Cc1ccc2cccc(C(=O)NCCOCC3CC3)c2n1 | -20.3 |
| COc1cc(CN(C)C(=O)NCc2cccnc2OC)ccc1SC | -8.82 |
| CN(C(=O)CN1CCC(NC(=O)c2cccs2)CC1)c1ccccc1 | -8.55 |
| O=C(NC1CC1)N1Cc2[nH]nc(COCC3CC3)c2C1 | 13.6 |
| CC(NC1(CNC(=O)Cn2cccn2)CCOCC1)c1ccccc1 (stereo not given) | -3.07 |
| Cc1cnn(CC2CN(c3ncnc4[nH]ccc34)CCO2)c1 (stereo not given) | -1.91 |
| Nc1nccc(N2CCC(Cc3ccccc3Cl)(C(=O)O)CC2)n1 | -21.8 |
| Cc1cc(NC(=O)NCc2ccncc2)ccc1OC(C)C | -8.36 |
| Cn1cc(C(=O)N2CCCN(C3Cc4ccccc4C3)CC2)cn1 | -3.68 |
| Cc1nn(CCC(=O)NC(C(=O)O)c2c(C)n[nH]c2C)c(C)c1C (stereo not given) | -2.72 |
| CN1C[C@@H](N)C[C@H]1c1nc(-c2ccc3c(c2)OCO3)no1 | -3.75 |
| c1cncc(N2CCOC3(CCCN(c4nncs4)C3)C2)c1 (stereo not given) | 6.56 |
| CC(C)CN1C[C@@H]2C[C@H](C(=O)Nc3cccnc3)[C@H](C1)O2 | 7.8 |
| c1cc(-c2nc(C3CCN(Cc4ccsc4)CC3)no2)ccn1 | -26.5 |

| Compound | cytotoxicity at 10 µM [%] |
| --- | --- |
| CCOc1ccc(CN(C)C(=O)COc2ccc(C)nc2)cc1 | 22.7 |
| Cc1nn(C)cc1CN1CCCC(n2c(=O)oc3ccc(Cl)cc32)C1 (stereo not given) | 4.88 |
| Cc1oc(-c2ccoc2)nc1CN1CCCCC1CCc1ccccc1 (stereo not given) | -1.48 |
| CC(C)(C)OC(=O)N1CSC[C@@H]1C(=O)NCc1cccc(C#N)c1 | -5.88 |
| CCOCC1CN(CCc2ccccc2)Cc2c1cnn2C (stereo not given) | -120 |
| COCC(=O)N1C[C@H]2CCCC(OCc3cccnc3)[C@H]2C1 (stereo not given in full) | -5.67 |
| CC(C)c1ccc(S(=O)(=O)Cc2nc(N)nc(N(C)C)n2)cc1 | -11.1 |
| Cc1cc(CSc2nc(=O)ccn2C(C)C)no1 | 14.9 |
| COc1ccc(OCC(=O)NS(=O)(=O)c2ccc(Br)s2)cc1 | -0.383 |
| CC1COC2(CCN(C(=O)c3ncoc3C(C)C)CC2)O1 (stereo not given) | 1.15 |
| Cc1cc(N(C)C)nc(C2COCCN2Cc2cscn2)n1 (stereo not given) | -6.94 |
| COCC1CCN(S(=O)(=O)N2C[C@H](c3ccccc3)[C@@H](N)C2)CC1 | 1.12 |
| O=C(O)C(c1ccc(Cl)c(F)c1)N1CCN(Cc2ccccn2)CC1 (stereo not given) | 8.09 |
| Cc1nn(C)c(C)c1CN(C)C(C(=O)O)c1ccc(F)cc1F (stereo not given) | 8.42 |
| Cn1cc(Cl)c(CN2CCCC(Cn3cc(CO)nn3)C2)n1 (stereo not given) | 1.18 |
| CC(C)NC(=O)NCc1cc(-c2cccc(Cl)c2)nn1C | 3.66 |
| Cc1cc(C)nc(C2CCN(C(=O)CCn3nnc4ccccc43)C2)n1 (stereo not given) | -0.834 |
| Cc1ccc(-n2c(SCC(=O)O)nnc2-c2cccc(C)c2)cc1 | -2.05 |
| CC1CCCN(C(=O)c2nnn(-c3ccc(C(F)(F)F)cc3)n2)C1 (stereo not given) | -3.43 |
| CN(Cc1cc(C(C)(C)C)n[nH]1)C(=O)c1ccccc1C1CCNC1 (stereo not given) | -2.32 |
| N#CC(NC(=O)CCC(=O)NC1CCCC1)c1ccc(F)cc1F (stereo not given) | 6.75 |
| CCc1noc(C(C)N2CCC(C(=O)Nc3cnn(CC)c3)CC2)n1 (stereo not given) | 2.21 |
